# Assays:
# Assay type in all cases: functional
# [1] = system: Klebsiella pneumoniae; experiment: Antibacterial activity against Klebsiella pneumoniae D11750/08 after 48 hrs by broth microdilution method; details: D11750/08, 48 h
# Summary of the method: (§1)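 Broth microdilution following […], with twofold compound dilutions in Mueller-Hinton bouillon. Incubated 24 and 48 h at 35 °C in the dark in a humid atmosphere. MIC (IC80) was taken as ≥80% growth reduction versus control, read visually and photometrically.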
# [2] = system: Staphylococcus aureus; experiment: Antibacterial activity against methicillin-resistant Staphylococcus aureus H5996/08 after 24 hrs by broth microdilution method; details: H5996/08, 24 h; summary of the method: as §1
# [3] = system: Mycobacterium avium; experiment: Antimycobacterial activity against Mycobacterium avium
# [4] = system: Mycobacterium avium; experiment: Antimycobacterial activity against multidrug-resistant Mycobacterium avium 330/88 after 14 days by micromethod; details: 330/88, 336 h
# Summary of the method: (§2)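 Micromethod in Sula semisynthetic medium, with compounds added as DMSO solutions at 1000, 500, 250, 125, 62, 32, 16, 8, 4, 2, 1, 0.5, 0.25. Inoculum dilutions: H37Rv 10^-3; M. avium 330/88 10^-5; M. kansasii 235/80 10^-4; M. kansasii 6509/96 10^-5. Incubated at 37 °C, read at 14 and 21 days, and at 7 days for M. kansasii. MIC was the lowest concentration inhibiting growth.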
# [5] = system: Candida tropicalis; experiment: Antifungal activity against Candida tropicalis 156 after 24 hrs by broth microdilution method; details: Candida tropicalis, 156, 24 h
# [6] = system: Mycobacterium kansasii; experiment: Antimycobacterial activity against Mycobacterium kansasii 235/80 after 14 days by micromethod; details: 235/80, 336 h; summary of the method: as §2
# [7] = system: Trichosporon beigelii; experiment: Antifungal activity against Trichosporon beigelii 1188 after 24 hrs by broth microdilution method; details: Trichosporon beigelii, 1188, 24 h
# [8] = system: Escherichia coli; experiment: Antibacterial activity against Escherichia coli CCM 4517 after 48 hrs by broth microdilution method; details: CCM 4517, 48 h; summary of the method: as §1
# [9] = system: Trichophyton mentagrophytes; experiment: Antifungal activity against Trichophyton mentagrophytes after 48 hrs by broth microdilution method
# [10] = system: Mycobacterium tuberculosis; experiment: Antimycobacterial activity against Mycobacterium tuberculosis H37Rv 331/88 after 14 days by micromethod; details: H37Rv 331/88, 336 h; summary of the method: as §2
# [11] = system: Aspergillus fumigatus; experiment: Antifungal activity against Aspergillus fumigatus 231 after 24 hrs by broth microdilution method; details: Aspergillus fumigatus, 231, 24 h
# [12] = system: Mycobacterium kansasii; experiment: Antimycobacterial activity against Mycobacterium kansasii 235/80 after 7 days by micromethod; details: 235/80, 168 h; summary of the method: as §2
# [13] = system: Nakaseomyces glabratus; experiment: Antifungal activity against Candida glabrata 20/I after 48 hrs by broth microdilution method
# [14] = system: Mycobacterium kansasii; experiment: Antimycobacterial activity against Mycobacterium kansasii
# [15] = system: Escherichia coli; experiment: Antibacterial activity against Escherichia coli CCM 4517 after 24 hrs by broth microdilution method; details: CCM 4517, 24 h; summary of the method: as §1
# [16] = system: Staphylococcus epidermidis; experiment: Antibacterial activity against Staphylococcus epidermidis H6966/08 after 24 hrs by broth microdilution method; details: H6966/08, 24 h; summary of the method: as §1
# [17] = system: Enterococcus sp.; experiment: Antibacterial activity against Enterococcus sp. J14365/08 after 24 hrs by broth microdilution method; details: J14365/08, 24 h; summary of the method: as §1
# [18] = system: Lichtheimia corymbifera; experiment: Antifungal activity against Absidia corymbifera 272 after 48 hrs by broth microdilution method; details: Lichtheimia corymbifera, 272, 48 h
# [19] = system: Aspergillus fumigatus; experiment: Antifungal activity against Aspergillus fumigatus 231 after 48 hrs by broth microdilution method; details: Aspergillus fumigatus, 231, 48 h
# [20] = system: Mycobacterium tuberculosis; experiment: Antimycobacterial activity against drug-sensitive Mycobacterium tuberculosis
# [21] = system: Mycobacterium kansasii; experiment: Antimycobacterial activity against Mycobacterium kansasii 6509/96 after 14 days by micromethod; details: 6509/96, 336 h; summary of the method: as §2
# [22] = system: Staphylococcus aureus; experiment: Antibacterial activity against methicillin-resistant Staphylococcus aureus H5996/08 after 48 hrs by broth microdilution method; details: H5996/08, 48 h; summary of the method: as §1
# [23] = system: Mycobacterium kansasii; experiment: Antimycobacterial activity against Mycobacterium kansasii 6509/96 after 21 days by micromethod; details: 6509/96, 504 h; summary of the method: as §2
# [24] = system: Staphylococcus aureus; experiment: Antibacterial activity against Staphylococcus aureus CCM 4516/08 after 24 hrs by broth microdilution method; details: CCM 4516/08, 24 h; summary of the method: as §1
# [25] = system: Pichia kudriavzevii; experiment: Antifungal activity against Candida krusei E28 after 48 hrs by broth microdilution method; details: E28, 48 h
# [26] = system: Mycobacterium avium; experiment: Antimycobacterial activity against multidrug-resistant Mycobacterium avium 330/88 after 21 days by micromethod; details: 330/88, 504 h; summary of the method: as §2
# [27] = system: Enterococcus sp.; experiment: Antibacterial activity against Enterococcus sp. J14365/08 after 48 hrs by broth microdilution method; details: J14365/08, 48 h; summary of the method: as §1
# [28] = system: Mycobacterium kansasii; experiment: Antimycobacterial activity against Mycobacterium kansasii 235/80 after 21 days by micromethod; details: 235/80, 504 h; summary of the method: as §2
# [29] = system: Candida tropicalis; experiment: Antifungal activity against Candida tropicalis 156 after 48 hrs by broth microdilution method; details: Candida tropicalis, 156, 48 h
# [30] = system: Nakaseomyces glabratus; experiment: Antifungal activity against Candida glabrata 20/I after 24 hrs by broth microdilution method
# [31] = system: Klebsiella pneumoniae; experiment: Antibacterial activity against Klebsiella pneumoniae D11750/08 after 24 hrs by broth microdilution method; details: D11750/08, 24 h; summary of the method: as §1
# [32] = system: Trichosporon beigelii; experiment: Antifungal activity against Trichosporon beigelii 1188 after 48 hrs by broth microdilution method; details: Trichosporon beigelii, 1188, 48 h
# [33] = system: Staphylococcus epidermidis; experiment: Antibacterial activity against Staphylococcus epidermidis H6966/08 after 48 hrs by broth microdilution method; details: H6966/08, 48 h; summary of the method: as §1
# [34] = system: Lichtheimia corymbifera; experiment: Antifungal activity against Absidia corymbifera 272 after 24 hrs by broth microdilution method; details: Lichtheimia corymbifera, 272, 24 h
# [35] = system: Mycobacterium tuberculosis; experiment: Antimycobacterial activity against Mycobacterium tuberculosis H37Rv 331/88 after 21 days by micromethod; details: H37Rv 331/88, 504 h; summary of the method: as §2
# [36] = system: Candida albicans; experiment: Antifungal activity against Candida albicans ATCC 44859 after 48 hrs by broth microdilution method; details: ATCC 44859, 48 h
# [37] = system: Pichia kudriavzevii; experiment: Antifungal activity against Candida krusei E28 after 24 hrs by broth microdilution method; details: E28, 24 h
# [38] = system: Staphylococcus aureus; experiment: Antibacterial activity against Staphylococcus aureus CCM 4516/08 after 48 hrs by broth microdilution method; details: CCM 4516/08, 48 h; summary of the method: as §1
# [39] = system: Mycobacterium kansasii; experiment: Antimycobacterial activity against Mycobacterium kansasii 6509/96 after 7 days by micromethod; details: 6509/96, 168 h; summary of the method: as §2
# [40] = system: Trichophyton mentagrophytes; experiment: Antifungal activity against Trichophyton mentagrophytes after 24 hrs by broth microdilution method
# [41] = system: Candida albicans; experiment: Antifungal activity against Candida albicans ATCC 44859 after 24 hrs by broth microdilution method; details: ATCC 44859, 24 h
structure (smiles),measurement,setting,value
CC(=O)N[C@@H](Cc1ccccc1)C(=O)Oc1cc(Cl)ccc1C(=O)Nc1ccc(Cl)c(Cl)c1,MIC,[1],> 125 µM
same,MIC,[2],125 µM
same,MIC,[3],1 µM
same,MIC,[4],8 µM
same,MIC,[5],125 µM
same,MIC,[6],4 µM
same,MIC,[7],125 µM
same,MIC,[8],> 125 µM
same,MIC,[9],> 125 µM
same,MIC,[10],2 µM
same,MIC,[11],125 µM
same,MIC,[12],4 µM
same,MIC,[13],> 125 µM
same,MIC,[14],1 µM
same,MIC,[15],125 µM
same,MIC,[16],125 µM
same,MIC,[17],125 µM
same,MIC,[18],> 125 µM
same,MIC,[19],> 125 µM
same,MIC,[20],1 µM
same,MIC,[21],2 µM
same,MIC,[22],> 125 µM
same,MIC,[23],4 µM
same,MIC,[24],125 µM
same,MIC,[25],> 125 µM
same,MIC,[26],16 µM
same,MIC,[27],> 125 µM
same,MIC,[28],4 µM
same,MIC,[29],> 125 µM
same,MIC,[30],> 125 µM
same,MIC,[31],> 125 µM
same,MIC,[32],> 125 µM
same,MIC,[33],> 125 µM
same,MIC,[34],125 µM
same,MIC,[35],2 µM
same,MIC,[36],> 125 µM
same,MIC,[37],> 125 µM
same,MIC,[38],> 125 µM
same,MIC,[39],1 µM
same,MIC,[40],62.5 µM
same,MIC,[41],125 µM
CC(=O)N[C@@H](Cc1ccccc1)C(=O)Oc1cc(Cl)ccc1C(=O)Nc1ccc(C(F)(F)F)cc1,MIC,[1],> 125 µM
same,MIC,[2],125 µM
same,MIC,[3],1 µM
same,MIC,[4],16 µM
same,MIC,[5],> 125 µM
same,MIC,[6],4 µM
same,MIC,[7],125 µM
same,MIC,[8],> 125 µM
same,MIC,[9],> 125 µM
same,MIC,[10],8 µM
same,MIC,[11],62.5 µM
same,MIC,[12],4 µM
same,MIC,[13],> 125 µM
same,MIC,[14],1 µM
same,MIC,[15],> 125 µM
same,MIC,[16],125 µM
same,MIC,[17],125 µM
same,MIC,[18],> 125 µM
same,MIC,[19],> 125 µM
same,MIC,[20],1 µM
same,MIC,[21],8 µM
same,MIC,[22],> 125 µM
same,MIC,[23],8 µM
same,MIC,[24],125 µM
same,MIC,[25],> 125 µM
same,MIC,[26],32 µM
same,MIC,[27],> 125 µM
same,MIC,[28],4 µM
same,MIC,[29],> 125 µM
same,MIC,[30],> 125 µM
same,MIC,[31],> 125 µM
same,MIC,[32],> 125 µM
same,MIC,[33],> 125 µM
same,MIC,[34],62.5 µM
same,MIC,[35],16 µM
same,MIC,[36],> 125 µM
same,MIC,[37],62.5 µM
same,MIC,[38],> 125 µM
same,MIC,[39],4 µM
same,MIC,[40],125 µM
same,MIC,[41],> 125 µM

# Reference: ChEMBL document CHEMBL1629494, “New amino acid esters of salicylanilides active against MDR-TB and other microbes” (Eur J Med Chem, 2010)
